From PubChem
This is a sample that favours compounds with a hit; in the whole collection about 3.1% have one here.
MBD2 DNA inh: inhibitors of MBD2 binding to methylated DNA, primary screen, biochemical, TR-FRET, DNA-binding domain, human. AID 686964, 2013. MBD2 binding to methylated oligonucleotide. inhibition, % at 4.4 µM. hit rate 0.31% among 370,000. Methyl-CpG-binding domain protein 2 (Homo sapiens), Q9UBB5; in the data active = inhibition above about 13%
RBBP9 inhibitor: human RBBP9 inhibitors, primary screen, biochemical, fluorescence polarization, FP-Rh probe, HTS; Serine hydrolase RBBP9 (Homo sapiens), O75884; recombinant RBBP9; inhibition, % at 7.94 µM; hit rate 0.2% among 220,000; AID 1515, 2009;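 active = inhibition above the campaign mean of all tested compounds plus 3 SD, cut at about 14% in these data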;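 also: plate controls were DMSO wells with RBBP9 for no effect and wells lacking RBBP9 protein for full effect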
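Measured by – fluorescence polarization · Test system – RBBP9 protein · Input – 2.5 µM RBBP9 dispensing solution, before mixing · Measure – percent inhibition from mP, scaled between DMSO and no-protein wells · Benchmarks – DMSO-treated enzyme wells and wells lacking RBBP9 · Times – preincubation 30 min plus labeling 45 min at 25 °C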
PRMT1 FP inh: PRMT1 methyltransferase inhibitors, primary screen, biochemical, fluorescence polarization. AID 652257, 2013. hit rate 1.3% among 370,000. recombinant PRMT1, activity-based probe fluorescence polarization. inhibition, % at 2.79 µM;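 active = inhibition above about 21% made by adding two undisclosed values, limit read from the data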
UHRF1 MBD2 ctr: UHRF1 methylated DNA binding inhibitors, primary screen, counter-screen for MBD2 inhibitor project, biochemical, TR-FRET, human UHRF1, single concentration. E3 ubiquitin-protein ligase UHRF1 (Homo sapiens), Q96T88. UHRF1 binding to methylated oligo. inhibition, % at 4.4 µM. hit rate 0.75% among 370,000. AID 687016, 2013; in the data active = inhibition above about 21%;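 also: UHRF1 SRA domain binding a hemimethylated CpG hairpin DNA probe; 0% = median of test compound wells and 100% = reference inhibitor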
ABHD5 PLIN5 PPI: ABHD5-PLIN5 interaction inhibitors, primary screen, cell lysate, split luciferase complementation, luminescence; inhibition, % at 4 µM; Split G. princeps luciferase complementation, 4 h; hit rate 0.78% among 360,000;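 active = inhibition above the mean inhibition across every tested compound plus 3 SD, cut at about 22% in these data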;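 also: 0% = DMSO only wells and the 100% control is not disclosed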
LEDGF integ inh: blockers of LEDGF/p75-dependent integrase strand transfer – biochemical, TR-FRET, high throughput, primary screen. hit rate 0.64% among 370,000. TR-FRET IN-LEDGF/p75 DNA integration, Eu/Cy5. HIV-1 integrase (with human LEDGF/p75). inhibition, % at 3.7 µM;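 active = inhibition above the screen-wide mean plus 3 SD, cut at about 13% in these data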;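 also: signal is the Cy5 over europium emission ratio at 671 and 618 nm; 0% = plate median of compound wells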
IN multimer act: HIV-1 IN multimer formation enhancers, counter-screen for LEDGF/p75 integration inhibitor project, biochemical, TR-FRET; shares compounds with LEDGF integ inh; TR-FRET HIV-1 integrase multimerization; activation, % at 7.7 µM; hit rate 17% among 2,000; AID 1053131, 2014; in the data active = activation above about 8.9%
TRFRET interf: TR-FRET optical interference artefacts, confirmation, artefact control for LEDGF/p75-dependent integration inhibitor project, biochemical, HIV-1 IN multimerization. shares compounds with LEDGF integ inh. TR-FRET optical interference counterscreen. inhibition, % at 7.7 µM. 2,000 tested, under 10 active;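 active = inhibition above the mean over all tested compounds plus 3 SD, which no compound reached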;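 also: 0% = integrase with antibodies and DMSO and 100% = antibodies without integrase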
LEDGF integ conf: inhibitors of HIV-1 IN-LEDGF/p75 DNA integration, confirmation, biochemical, TR-FRET. shares compounds with LEDGF integ inh. TR-FRET LEDGF/p75-dependent HIV-1 integration. inhibition, % at 3.7 µM. hit rate 36% among 2,000. AID 1053136, 2014; in the data active = inhibition above about 14%
* marks the source's active call; other numbers are inactive results; x = no result shown.

SMILES	MBD2 DNA inh	RBBP9 inhibitor	PRMT1 FP inh	UHRF1 MBD2 ctr	ABHD5 PLIN5 PPI	LEDGF integ inh	IN multimer act	TRFRET interf	LEDGF integ conf
COC(=O)CCCC1=CC2=CC(=O)C(C)(OC(=O)c3cccs3)C(=O)C2=CN1Cc1ccco1 (stereo not drawn)	-1	x	18	13	9	25*	2	-6	18*
CC1=NNC(=O)C1CC(=O)N/N=C/C(Br)=C/c1ccccc1 (stereo not drawn)	-4	-3	0	-5	19	-3	x	x	x
O=C1c2cc(O)c(O)cc2S(=O)(=O)C1c1ccccc1 (stereo not drawn)	2	x	24*	27*	4	23*	2	-8	8
Cc1cc(/C=C2\SC(=S)NC2=O)c(C)[nH]1	0	-10	11	4	3	34*	12*	-43	10
CCOc1ccc(NC(=O)Nc2cc(-c3ccccc3)sc2C(=O)OC)cc1	6	-6	-3	-2	1	21*	1	-5	-2
CCOC(=O)C1=C(c2ccccc2)N=c2s/c(=C\c3ccco3)c(=O)n2C1c1cccs1 (stereo not drawn)	5	-4	23*	8	-8	16*	1	-7	23*
CCCCOCCCNC(=O)C[C@H]1C[C@@]2(C(=O)OC)C(=C[C@H](C(C)(C)C)O[C@@H]2C)N(Cc2ccc(Cl)cc2Cl)C1=O	-6	x	2	-1	x	20*	0	-2	-7
COc1ccc(C(=O)c2coc(-c3ccccc3C(=O)O)c2C(=O)O)cc1	10	-8	4	6	3	-3	x	x	x
COc1cc(OC)cc(C(=O)n2cnnc2N)c1	-1	-5	-3	1	4	25*	0	-1	-3
O=C1C2C3C=CC(CC3)C2C(=O)N1c1ccc(F)cc1 (stereo not drawn)	0	x	-3	-1	-1	-3	x	x	x
COc1ccccc1/C=C\C(=O)NCC(=O)N/N=C/c1ccc(O)cc1O	-1	-4	-1	-2	-4	16*	5	-24	-4
CC1=NN(c2ccccc2)C(=O)/C1=C/c1cccs1	10	2	3	18	-12	46*	3	-11	-1
COc1cc(CCC(=O)NCc2ccc3c(c2)OCO3)cc(OC)c1OC	8	x	4	0	4	29*	0	1	-5
Cc1cccc(NC(=O)COC(=O)[C@@H]2CCCN2C(=O)c2cccs2)c1	4	x	-1	-1	-3	28*	0	-2	-4
COC(=O)c1cccc(-c2ccc(C(c3c(C)[nH][nH]c3=O)c3c(C)[nH][nH]c3=O)o2)c1	-2	1	29*	15	-25	14*	0	2	11
CCc1nc(SCC(=O)N2CCc3ccccc32)c2oc3ccccc3c2n1	-5	x	-2	0	6	14*	0	-3	-1
O=c1[nH]c(C2CCN(S(=O)(=O)c3ccccc3F)CC2)nc2c1nnn2Cc1ccc2c(c1)OCCO2	-2	x	-7	-1	-9	-4	x	x	x
Clc1ccccc1N=Nc1ccccn1	-1	x	63*	5	-28	25*	1	-4	16*
N#Cc1ccc(NC(=O)OC2CC3CC2[C@H]2CCCCN2C3)cc1 (stereo partly drawn)	0	x	-2	-1	x	1	x	x	x
CC(/C=N/NC(=O)c1cc(-c2ccc(C)o2)[nH]n1)=C\c1ccccc1	0	-9	1	-3	2	-1	x	x	x
C#CCOCCOCCOCCNc1nc(N2CCN(C(=O)CCCCCCCCCCNC(=O)[C@H](CCCCN)n3cc(CCCC(=O)O)nn3)CC2)nc(N2CCN(C(=O)CCCCCCCCCCNC(=O)[C@H](CCCCN)n3cc(CCCC(=O)O)nn3)CC2)n1	x	x	x	x	14	x	x	x	x
C#CCOCCOCCOCCNc1nc(N2CCOCC2)nc(N2CCN(C(=O)[C@H](Cc3cc4ccccc4[nH]3)n3cc([C@@H](N)CC(C)C)nn3)CC2)n1	x	8	x	x	16	x	x	x	x
O=c1cc(-c2ccc(F)cc2)[nH][nH]1	-9	0	-2	-1	-42	17*	2	-12	17*
Cc1cc(C)nc(NC(=S)N2CCN(c3ncc(C(F)(F)F)cc3Cl)CC2)c1	0	x	12	0	x	2	x	x	x
O=C(COC(=O)c1sc2ccccc2c1Cl)NCC1CCCCC1	2	-8	0	-1	-2	16*	-1	3	1
SMILES	MBD2 DNA inh	RBBP9 inhibitor	PRMT1 FP inh	UHRF1 MBD2 ctr	ABHD5 PLIN5 PPI	LEDGF integ inh	IN multimer act	TRFRET interf	LEDGF integ conf
CCN(CC)c1ccc(NC(=O)C2CC(=O)N(Cc3ccccc3)C2)cc1 (stereo not drawn)	0	-8	-2	-4	2	2	x	x	x
Cc1ccc(S(=O)(=O)Nc2ccc(O)c3ccccc23)c(C)c1	-9	x	13	-5	-6	14*	4	-14	2
CC(=O)c1cccc(-c2ccc3c(c2)C(C)(Cc2ccc(S(C)(=O)=O)cc2)C(=O)N3)c1 (stereo not drawn)	-5	x	-1	0	12	48*	0	3	-2
Cc1cc(Cl)cc(C)c1OCCCCN1CCOCC1	-5	4	0	-1	6	15*	-1	4	2
Nc1nc2c(s1)CCCCCCCCCC2	1	-5	0	-2	14	-3	x	x	x
C[C@H]1[C@@H](C(=O)N2CCCC2)Cc2nc3ccccc3nc2C[C@@H]1c1ccccc1	-1	x	1	-4	x	2	x	x	x
CC(C)[C@H](NC(=O)[C@H](C)NC(=O)OC(C)(C)C)C(=O)N1CCC2CCN(Cc3ccccc3)CC21 (stereo partly drawn)	11	x	9	4	x	-4	x	x	x
Cc1ccc(-c2nc(Nc3ccc(O)cc3)c3ccccc3n2)cc1	-1	x	0	1	9	3	x	x	x
COC(=O)[C@]1(C)N[C@H](CN(C)S(=O)(=O)c2ccc(C(F)(F)F)cc2)[C@@H]2C(=O)N(C)C(=O)[C@@H]21	1	x	0	-3	14	36*	-2	8	-5
CCCCCCSc1ccc([C@H]2N[C@@](C)(C(=O)OC)[C@H]3C(=O)N(CC)C(=O)[C@@H]23)cc1	3	x	1	0	-2	15*	0	-1	-3
O=C(CSc1nnc(-c2cccnc2)n1Cc1ccco1)Nc1ccc(Cl)c(Cl)c1	4	x	7	-5	x	-2	x	x	x
